The list is a sample of the results.
Apaf1 activ – human Apaf-1 activation; activity change, negative = activation, % at 20 µM; Apaf-1 apoptosome caspase-3 activation, DEVD-Rh110 fluorescence; hits give low values; actives 0.31% (n = 330,000); AID 489031; O14727;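 active means activity change at or below -40% at 20 µM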
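Material: biochemical Apaf-1 apoptosome reconstitution; Medium: 20 mM HEPES buffer, pH 7.5, containing CHAPS and BSA; Reagent: dATP, cytochrome c, and (Z-DEVD)2-Rh110 caspase-3 substrate; Times: 30 min preincubation, 50 min reaction, room temperature; Signal: Rh110 fluorescence, excitation 480 nm, emission 540 nm; Measure: Caspase-3 activity via Apaf-1.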
Rh110 act interf – Rh110 signal interference in Apaf-1 activator counter-screen; shares compounds with Apaf1 activ; Rh110 fluorescence interference, quenched caspase reaction, Ex480/Em540; fluorescence interference (activity change), % at 20 µM, hits read low; 980 tested, under 10 active; AID 504616;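 active means mean activity change at or below -40% when tested at 20 µM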
Apaf-1 act conf2 – confirmation of human Apaf-1 activators; shares compounds with Apaf1 activ; reconstituted apoptosome caspase-3 activity, DEVD-Rh110 fluorescence; hits give low values; activity change, negative = activation, % at 20 µM; actives 5% (n = 980);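 active means mean activity change at or below -40%, meaning activation of 40% or more, at 20 µM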
The depositor's hits bear a star.

SMILES	Apaf1 activ	others
CC1=NN(c2ccccc2)C(=O)/C1=C/c1ccc(-c2ccc(C)c(C(=O)O)c2)o1	68
Cc1ccc(C(=O)NC(C(=O)Nc2ccccc2)c2ccccc2)cc1 (centres undefined)	-55*	Rh110 act interf=8;Apaf-1 act conf2=15
Cc1cc(SCC(=O)OC(C)C(=O)N(C)c2ccccc2)nc2ccccc12 (centres undefined)	-324*	Rh110 act interf=-1;Apaf-1 act conf2=8
CC(=O)c1cccc(CN2CCN(C3CCCC3)C(CCO)C2)c1 (centres undefined)	-300*	Rh110 act interf=-2;Apaf-1 act conf2=12
C#CCOCCOCCOCCNc1nc(N2CCN(C(=O)CCCCCCCCCCNC(=O)[C@H]([C@@H](C)CC)n3cc(CCCCCN)nn3)CC2)nc(N2CCN(C(=O)CCCCCCCCCCNC(=O)[C@@H]([C@H](C)CC)n3cc(CCCCCN)nn3)CC2)n1	78
COc1ccc(NC(=S)Nc2cccc3ccccc23)cc1OC	83
CCCN1C(=O)/C(=C/c2cc(C)n(C)c2C)SC1=Nc1ccc(OC)cc1	41
NS(=O)(=O)c1ccc(NC2=CC(=O)C(=O)c3ccccc32)cc1	95
Cc1cc(C)c2nc(N(CCN(C)C)C(=O)c3ccc(S(=O)(=O)N(C)CC4CCCO4)cc3)sc2c1 (centres undefined)	49
Cn1nc(-c2ccc(Cl)cc2)nc2c(=O)n(C)c(=O)nc1-2	99
COC(=O)c1[nH]c(=O)c2ccccc2c1O	91
COC1=C(Nc2ccc(C)cc2)C(=O)c2ccccc2C1=O	61
O=C1c2cc(F)ccc2-n2c1nc1ccccc1c2=O	63
COc1ccc2c(c1)CC/C(=C\Nc1ccc3c(c1)OCO3)C2=O	78
O=C1C(=Cc2ccco2)C(=O)c2ccccc21	44
CN1c2ccccc2C(C)(C)C12C=Nc1c(cc(N3CCOCC3)c3ccccc13)O2 (centres undefined)	69
COc1ccc(-c2oc3ccc(-c4cc(OC)c(OC)c(OC)c4)cc3c2-c2ccc(OC)cc2)cc1	-211*	Rh110 act interf=6;Apaf-1 act conf2=1
CC(=O)Nc1ccc(NC(=O)C2CC(=O)Nc3nc4ccccc4n32)cc1 (centres undefined)	-43*	Rh110 act interf=6;Apaf-1 act conf2=9
CCc1nn(CCCC(=O)NCc2ccccc2Br)c(=O)c2cc3occc3n12	46
CC1=NN(c2ccc(C)cc2C)C(=O)C1C(c1ccccc1O)C1C(=O)N(c2ccc(C)cc2C)N=C1C (centres undefined)	97
O=C1c2ccccc2N[C@@H]2C=CC[C@@H]2N1O	-56*	Rh110 act interf=-9;Apaf-1 act conf2=9
CCCCC(CC)CN=C(N)NC(N)=NCCCCCCN=C(N)NC(N)=NCC(CC)CCCC (centres undefined)	94
CN(CC(=O)Nc1ccc(F)cc1)C(=O)C1CC(=O)N(Cc2ccccc2)C1 (centres undefined)	44
CCC[C@@H](CN1CCC[C@H]1CN1C(N)=NC[C@@H]1Cc1ccccc1)N1C[C@@H]([C@H](C)CC)N(CCc2ccc(Cl)c(Cl)c2)C1=N	67
CN(C)c1ccc(N/C=C/C(=O)C(C)(C)C)cc1	53
SMILES	Apaf1 activ	others
NC(N)=N/N=C/c1c(Cl)cccc1Cl	1
OCCN1CCN(CCCN2c3ccccc3Sc3ccc(Cl)cc32)CC1	46
COc1ccc2noc3c2c1C(=O)c1ccccc1-3	78
CN(C)/C=C/C(=O)c1ccc(S(=O)(=O)c2ccccc2)cc1	-61*	Rh110 act interf=-2;Apaf-1 act conf2=6
Cc1ccccc1OCCNc1cc(N2CC(C)NC(C)C2)ccc1[N+](=O)[O-] (centres undefined)	56
CCOC(=O)c1ccc(N=c2sc(C(=O)OC)cc(=O)n2CCCN2CCOCC2)cc1	2
Cc1ccc(S(=O)(=O)Nc2ccccc2F)cc1C(=O)NCc1ccco1	-54*	Rh110 act interf=11;Apaf-1 act conf2=11
CN(C)CCC(c1ccc(Br)cc1)c1ccccn1 (centres undefined)	1
Cc1ccc(-c2ccc(/C=N/N=C3/NC(=O)C(CC(=O)O)S3)o2)c([N+](=O)[O-])c1 (centres undefined)	74
CC(=O)Nc1ccc2nc3ccccc3nc2c1	50
C#CCOCCOCCOCCNc1nc(N2CCN(C(=O)CCCCCCCCCCNC(=O)Cn3cc(CCCCCN)nn3)CC2)nc(N2CCN(C(=O)CCCCCCCCCCNC(=O)[C@@H](CCC(=O)O)n3cc(CCCCCN)nn3)CC2)n1	59
O=C(CN1CCN(Cc2ccccc2)CC1)Nc1cccc(S(=O)(=O)N2CCCCCC2)c1	-174*	Rh110 act interf=10;Apaf-1 act conf2=15
CC(=O)NC1N=C(C)N(c2ccccc2)C1=O (centres undefined)	70
O=C(COC(=O)c1cc(S(=O)(=O)N2CCc3ccccc3C2)ccc1Cl)NCc1ccco1	43

Screening data: PubChem, Sanford-Burnham Center for Chemical Genomics
